According to ChEMBL document CHEMBL1134325, “Diaminoindanes as microsomal triglyceride transfer protein inhibitors” (J Med Chem, 2001):
“And” between values parts separate entries of the source, which are not always exact repeats. Identical values can stand only once.

Columns and labels:
Rattus norvegicus [1] = test: Hepatic triglyceride content in Normolipidemic rat liver for 5 mg/kg of dose of the compound; format: functional
In short: (§1)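 Normolipidemic rats dosed orally, with vehicle controls. Liver cholesterol and triglyceride are reported as mg/g of liver, and liver weight in g. For the reversibility set, dosing was 5 mg/kg for 5 days, with livers analysed after treatment and again 6 days after treatment withdrawal.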

Canis familiaris [2] = test: Inhibition of plasma total triglycerides in the normolipidemic dogs after day 4 of oral administration of 2.5 mg/kg/day; format: functional, Canis lupus familiaris
Canis familiaris [3] = test: Inhibition of plasma total cholesterol in the normolipidemic dogs after day 3 of oral administration of 2.5 mg/kg/day.; format: functional, Canis lupus familiaris
In short: (§2)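 Normolipidemic dogs dosed once daily for 4 days by oral gavage, compound suspended in cornstarch vehicle. Plasma sampled 24 h after dosing on days 0, 2, 3 and 4, assayed for triglycerides and total cholesterol (mg/dL). Mean percent inhibition versus day-0 level is given for treated dogs; n = 6 per group; significance by one-way ANOVA, p < 0.05.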

Canis familiaris [4] = test: Inhibition of plasma total triglycerides in the normolipidemic dogs after day 0 of oral administration of 5 mg/kg/day.; format: functional, Canis lupus familiaris; in short: as §2
[5] = target: T1, Microsomal triglyceride transfer protein large subunit (Homo sapiens, UniProt P55157); test: In vitro inhibitory activity against MTP using MTP transfer assay
T1 sequence (P55157 whole entry): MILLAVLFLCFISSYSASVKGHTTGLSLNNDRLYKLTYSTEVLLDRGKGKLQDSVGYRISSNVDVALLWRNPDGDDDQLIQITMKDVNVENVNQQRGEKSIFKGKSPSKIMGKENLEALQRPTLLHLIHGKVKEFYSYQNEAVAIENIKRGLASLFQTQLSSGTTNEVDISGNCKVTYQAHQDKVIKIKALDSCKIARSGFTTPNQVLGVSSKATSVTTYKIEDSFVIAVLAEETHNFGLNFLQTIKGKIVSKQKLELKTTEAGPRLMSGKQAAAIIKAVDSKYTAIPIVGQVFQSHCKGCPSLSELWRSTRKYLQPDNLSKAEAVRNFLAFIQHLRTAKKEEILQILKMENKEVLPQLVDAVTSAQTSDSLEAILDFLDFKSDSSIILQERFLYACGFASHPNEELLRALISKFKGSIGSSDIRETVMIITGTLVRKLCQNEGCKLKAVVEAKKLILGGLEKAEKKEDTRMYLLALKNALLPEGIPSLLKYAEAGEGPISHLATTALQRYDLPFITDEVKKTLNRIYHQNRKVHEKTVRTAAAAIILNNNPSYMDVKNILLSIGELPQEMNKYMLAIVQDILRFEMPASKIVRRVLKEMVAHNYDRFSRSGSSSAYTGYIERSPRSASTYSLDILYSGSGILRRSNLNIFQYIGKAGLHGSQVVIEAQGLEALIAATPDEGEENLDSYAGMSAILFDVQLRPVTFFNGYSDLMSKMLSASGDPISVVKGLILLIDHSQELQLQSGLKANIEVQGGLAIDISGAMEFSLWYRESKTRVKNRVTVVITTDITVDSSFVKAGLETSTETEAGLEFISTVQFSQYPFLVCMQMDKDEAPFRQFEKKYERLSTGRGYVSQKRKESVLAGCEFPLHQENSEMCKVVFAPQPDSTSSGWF

Rattus norvegicus [6] = species on record: Rattus norvegicus; test: Hepatic cholesterol content in Normolipidemic rat liver after washout.; format: functional; in short: as §1
Canis familiaris [7] = test: Inhibition of plasma total cholesterol in the normolipidemic dogs after day 4 of oral administration of 1 mg/kg/day; format: functional, Canis lupus familiaris; in short: as §2
Canis familiaris [8] = test: Inhibition of plasma total cholesterol in the normolipidemic dogs after day 4 of oral administration of 5 mg/kg/day; format: functional, Canis lupus familiaris; in short: as §2
Rattus norvegicus [9] = test: Inhibition of plasma triglycerides in normolipidemic rats after 2 hr of 10 mg/kg oral dosing; format: functional
In short: (§3)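 Overnight-fasted normolipidemic rats received a single oral dose in cornstarch vehicle. Blood was drawn at 2, 6 and 24 h post-dose and assayed for triglycerides and total cholesterol, with free access to food after the 6 h sample. Value is mean percent inhibition versus a separate vehicle-treated group, unpaired t test p < 0.05, NS = no significant change, N = 6.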

Rattus norvegicus [10] = species on record: Rattus norvegicus; test: Hepatic cholesterol content in Normolipidemic rat liver after treatment.; format: functional; in short: as §1
Rattus norvegicus [11] = test: Inhibition of total cholesterol in normolipidemic rats after 6 hr of 50 mg/kg oral dosing; format: functional; conditions: 50 mg/kg; in short: as §3
Canis familiaris [12] = test: Inhibition of plasma total triglycerides in the normolipidemic dogs after day 3 of oral administration of 2.5 mg/kg/day.; format: functional, Canis lupus familiaris
Rattus norvegicus [13] = test: Total liver weight in Normolipidemic rat liver for 1 mg/kg of dose of the compound; format: functional; in short: as §1
Canis familiaris [14] = test: Inhibition of plasma total triglycerides in the normolipidemic dogs after day 3 of oral administration of 5 mg/kg/day.; format: functional, Canis lupus familiaris
Rattus norvegicus [15] = test: Inhibition of plasma triglycerides in normolipidemic rats after 6 h of 5 mg/kg oral dosing; format: functional; in short: as §3
Canis familiaris [16] = test: Inhibition of plasma total cholesterol in the normolipidemic dogs after day 2 of oral administration of 2.5 mg/kg/day.; format: functional, Canis lupus familiaris; in short: as §2
Canis familiaris [17] = test: Inhibition of plasma total triglycerides in the normolipidemic dogs after day 3 of oral administration of 1 mg/kg/day.; format: functional, Canis lupus familiaris
Rattus norvegicus [18] = test: Hepatic cholesterol content in Normolipidemic rat liver for 1 mg/kg of dose of the compound; format: functional; in short: as §1
Canis familiaris [19] = test: Inhibition of plasma total cholesterol in the normolipidemic dogs after day 2 of oral administration of 5 mg/kg/day.; format: functional, Canis lupus familiaris; in short: as §2
Canis familiaris [20] = test: Inhibition of plasma total triglycerides in the normolipidemic dogs after day 2 of oral administration of 1 mg/kg/day.; format: functional, Canis lupus familiaris; in short: as §2
Rattus norvegicus [21] = test: Inhibition of plasma triglycerides in normolipidemic rats after 24 hr of 10 mg/kg oral dosing; no significant change; format: functional, organism-based; set-up: dose 10 mg/kg; in short: as §3
Canis familiaris [22] = test: Inhibition of plasma total cholesterol in the normolipidemic dogs after day 2 of oral administration of 1 mg/kg/day.; format: functional, Canis lupus familiaris; in short: as §2
Canis familiaris [23] = test: Inhibition of plasma total cholesterol in the normolipidemic dogs after day 4 of oral administration of 2.5 mg/kg/day; format: functional, Canis lupus familiaris; in short: as §2
Rattus norvegicus [24] = test: Inhibition of plasma triglycerides in normolipidemic rats after 2 hr of 50 mg/kg oral dosing; format: functional; in short: as §3
Canis familiaris [25] = test: Inhibition of plasma total triglycerides in the normolipidemic dogs after day 2 of oral administration of 5 mg/kg/day.; format: functional, Canis lupus familiaris; in short: as §2
Rattus norvegicus [26] = species on record: Rattus norvegicus; test: Hepatic triglyceride content in Normolipidemic rat liver after washout.; format: functional; in short: as §1
Rattus norvegicus [27] = test: Hepatic triglyceride content in Normolipidemic rat liver for 0.5 mg/kg of dose of the compound; format: functional; in short: as §1
Rattus norvegicus [28] = test: Hepatic cholesterol content in Normolipidemic rat liver for 0.5 mg/kg of dose of the compound; format: functional; in short: as §1
Canis familiaris [29] = test: Inhibition of plasma total cholesterol in the normolipidemic dogs after day 0 of oral administration of 2.5 mg/kg/day.; format: functional, Canis lupus familiaris; in short: as §2
Rattus norvegicus [30] = test: Hepatic triglyceride content in Normolipidemic rat liver for 1 mg/kg of dose of the compound; format: functional; in short: as §1
Canis familiaris [31] = test: Inhibition of plasma total triglycerides in the normolipidemic dogs after day 0 of oral administration of 1 mg/kg/day.; format: functional, Canis lupus familiaris; in short: as §2
Rattus norvegicus [32] = test: Inhibition of plasma triglycerides in normolipidemic rats after 24 hr of 50 mg/kg oral dosing; format: functional; in short: as §3
Rattus norvegicus [33] = test: Hepatic cholesterol content in Normolipidemic rat liver for 5 mg/kg of dose of the compound; format: functional; in short: as §1
Rattus norvegicus [34] = test: Inhibition of total cholesterol in normolipidemic rats after 2 hr of 50 mg/kg oral dosing; format: functional; conditions: 50 mg/kg; in short: as §3
Rattus norvegicus [35] = test: Inhibition of plasma triglycerides in normolipidemic rats after 6 hr of 50 mg/kg oral dosing; format: functional; in short: as §3
Canis familiaris [36] = test: Inhibition of plasma total cholesterol in the normolipidemic dogs after day 3 of oral administration of 5 mg/kg/day.; format: functional, Canis lupus familiaris; in short: as §2
Rattus norvegicus [37] = test: Inhibition of plasma triglycerides in normolipidemic rats after 2 hr of 5 mg/kg oral dosing; format: functional; in short: as §3
Rattus norvegicus [38] = test: Inhibition of plasma triglycerides in normolipidemic rats after 6 hr of 10 mg/kg oral dosing; format: functional; in short: as §3
Rattus norvegicus [39] = species on record: Rattus norvegicus; test: Hepatic triglyceride content in Normolipidemic rat liver after treatment.; format: functional; in short: as §1
Rattus norvegicus [40] = test: Total liver weight in Normolipidemic rat liver for 5 mg/kg of dose of the compound; format: functional; in short: as §1
Canis familiaris [41] = test: Inhibition of plasma total cholesterol in the normolipidemic dogs after day 0 of oral administration of 5 mg/kg/day.; format: functional, Canis lupus familiaris; in short: as §2
Canis familiaris [42] = test: Inhibition of plasma total cholesterol in the normolipidemic dogs after day 0 of oral administration of 1 mg/kg/day.; format: functional, Canis lupus familiaris; in short: as §2
Canis familiaris [43] = test: Inhibition of plasma total triglycerides in the normolipidemic dogs after day 4 of oral administration of 5 mg/kg/day; format: functional, Canis lupus familiaris
Canis familiaris [44] = test: Inhibition of plasma total cholesterol in the normolipidemic dogs after day 3 of oral administration of 1 mg/kg/day.; format: functional, Canis lupus familiaris; in short: as §2
Canis familiaris [45] = test: Inhibition of plasma total triglycerides in the normolipidemic dogs after day 0 of oral administration of 2.5 mg/kg/day.; format: functional, Canis lupus familiaris; in short: as §2
Rattus norvegicus [46] = test: Total liver weight in Normolipidemic rat liver for 0.5 mg/kg of dose of the compound; format: functional; in short: as §1
Canis familiaris [47] = test: Inhibition of plasma total triglycerides in the normolipidemic dogs after day 4 of oral administration of 1 mg/kg/day.; format: functional, Canis lupus familiaris
Canis familiaris [48] = test: Inhibition of plasma total triglycerides in the normolipidemic dogs after day 2 of oral administration of 2.5 mg/kg/day.; format: functional, Canis lupus familiaris; in short: as §2

## COC(=O)N[C@H]1Cc2ccc(NC(=O)c3cccc(C)c3-c3ccc(C(F)(F)F)cc3)cc2C1
Rattus norvegicus [1]
  Hepatic triglyceride: 17.7 mg/g
Canis familiaris [2]
  Lipid level: <23 mg/dL
Canis familiaris [3]
  Lipid level: <76 mg/dL
Canis familiaris [4]
  Lipid level: 48 mg/dL
[5]
  IC50: 70 nM
Rattus norvegicus [6]
  Hepatic cholesterol: 1.12 mg/g
Canis familiaris [7]
  Lipid level: <89 mg/dL
Canis familiaris [8]
  Lipid level: <54 mg/dL
Rattus norvegicus [9]
  Reduction: 84%
Rattus norvegicus [10]
  Hepatic cholesterol: <2.76 mg/g
Rattus norvegicus [11]
  Reduction: 52% and 58% and 47%
Canis familiaris [12]
  Lipid level: <25 mg/dL
Rattus norvegicus [13]
  Total liver weight: 9.6 g
Canis familiaris [14]
  Lipid level: <16 mg/dL
Rattus norvegicus [15]
  Reduction: 59%
Canis familiaris [16]
  Lipid level: <90 mg/dL
Canis familiaris [17]
  Lipid level: 48 mg/dL
Rattus norvegicus [18]
  Hepatic cholesterol: 2.01 mg/g
Canis familiaris [19]
  Lipid level: <87 mg/dL
Canis familiaris [20]
  Lipid level: 42 mg/dL
Rattus norvegicus [21]
  NS: no significant change
Canis familiaris [22]
  Lipid level: 103 mg/dL
Canis familiaris [23]
  Lipid level: <57 mg/dL
Rattus norvegicus [24]
  Reduction: 81%
Canis familiaris [25]
  Lipid level: <22 mg/dL
Rattus norvegicus [26]
  Hepatic triglyceride: 2.38 mg/g
Rattus norvegicus [27]
  Hepatic triglyceride: 4.61 mg/g
Rattus norvegicus [28]
  Hepatic cholesterol: 1.4 mg/g
Canis familiaris [29]
  Lipid level: 113 mg/dL
Rattus norvegicus [30]
  Hepatic triglyceride: 8.16 mg/g
Canis familiaris [31]
  Lipid level: 46 mg/dL
Rattus norvegicus [32]
  Reduction: 63%
Rattus norvegicus [33]
  Hepatic cholesterol: 3.09 mg/g
Rattus norvegicus [34]
  Reduction: 33% and 41% and 30%
Rattus norvegicus [35]
  Reduction: 71%
Canis familiaris [36]
  Lipid level: <68 mg/dL
Rattus norvegicus [37]
  Reduction: 78%
Rattus norvegicus [38]
  Reduction: 68%
Rattus norvegicus [39]
  Hepatic triglyceride: <13.6 mg/g
Rattus norvegicus [40]
  Total liver weight: 9.79 g
Canis familiaris [41]
  Lipid level: 124 mg/dL
Canis familiaris [42]
  Lipid level: 110 mg/dL
Canis familiaris [43]
  Lipid level: <12 mg/dL
Canis familiaris [44]
  Lipid level: 101 mg/dL
Canis familiaris [45]
  Lipid level: 59 mg/dL
Rattus norvegicus [46]
  Total liver weight: 9.13 g
Canis familiaris [47]
  Lipid level: 45 mg/dL
Canis familiaris [48]
  Lipid level: <32 mg/dL
